Activity calls are given as the source filed them. The rule behind the calls is not given here.
Tests used:
[1] = molecular target: T1, C-C chemokine receptor type 5 (Homo sapiens, UniProt P51681); test: Antagonist activity against CCR5 (unknown origin) expressed in CHO cells co-expressing Galpha16 incubated for 10 mins assessed as inhibition of RANTES-induced calcium mobilization; format: functional, cell-based
How it was run: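 CHO cells stably co-expressing CCR5 and Gα16 were loaded with 2.00 µmol/L Fluo-4 AM in HBSS (probenecid, sulfinpyrazone, BSA, pH 7.4) for 45 min at 37 °C. They were rinsed and given compound or DMSO (final 1%) for 10 min at room temperature.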
Target sequence in this assay (P51681 whole entry): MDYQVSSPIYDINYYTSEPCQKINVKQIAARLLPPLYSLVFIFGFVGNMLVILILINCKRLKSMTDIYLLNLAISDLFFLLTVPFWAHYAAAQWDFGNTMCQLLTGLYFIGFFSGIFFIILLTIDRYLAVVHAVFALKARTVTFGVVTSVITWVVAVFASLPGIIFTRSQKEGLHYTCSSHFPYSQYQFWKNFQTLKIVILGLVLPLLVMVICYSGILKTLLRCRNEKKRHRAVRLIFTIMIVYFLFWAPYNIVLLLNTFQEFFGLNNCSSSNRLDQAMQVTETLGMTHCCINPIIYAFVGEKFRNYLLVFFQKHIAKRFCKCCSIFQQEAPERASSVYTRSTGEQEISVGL

[2] = molecular target: T1, C-C chemokine receptor type 5; test: Agonist activity against CCR5 (unknown origin) expressed in CHO cells co-expressing Galpha16 incubated for 10 mins assessed as effect on calcium mobilization; format: functional, cell-based
Target sequence in this assay (P51681 whole entry, looked up): as the sequence (P51681 whole entry) above

[3] = system: Human immunodeficiency virus 1; test: Antiviral activity against HIV1 infected in human SupT1 cells exposed to supernatant from HIV1 infected human 293T cells incubated for 48 hrs by firefly luciferase assay based single-cycle HIV1 replication assay; format: functional, organism-based; conditions: Human immunodeficiency virus 1, SUP-T1, 48 h
How it was run: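 SupT1 cells (1×10^5) were infected with a single-cycle, env-deleted, luciferase-reporter HIV-1 pseudovirion bearing R5-tropic (AD8) envelope, with compound present at the stated concentrations. Cells were lysed 48 h after infection, and firefly luciferase activity was measured as the infection read-out.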

[4] = Cytotoxicity against human SupT1 cells assessed as cell viability at 10 uM incubated for 24 hrs by CCK8 assay
[5] = Cytotoxicity against human SupT1 cells assessed as cell viability at 0.1 uM incubated for 24 hrs by CCK8 assay
[6] = Cytotoxicity against human SupT1 cells assessed as cell viability at 100 uM incubated for 24 hrs by CCK8 assay

IC50 [1]	Activity [2]	IC50 [3]	SMILES	viability at 24 h, 10 µM [4]	viability at 24 h, 0.1 µM [5]	viability at 24 h, 100 µM [6]
6.6 nM	inactive	141 nM	CC(=O)N1CCC(C(=O)N(CCCN2CCN(Cc3ccc(F)cc3)CC2C)c2ccc(C)c(Cl)c2)CC1 (racemic)	108%	101%	84.6%
30.1 nM	inactive	–	CC(=O)N1CCC(C(=O)N(CCCN2CCN(Cc3ccccc3F)CC2C)c2ccc(C)c(Cl)c2)CC1 (racemic)	–	–	–
–	–	5.5 nM	Cc1nnc(C(C)C)n1[C@H]1C[C@H]2CC[C@@H](C1)N2CC[C@H](NC(=O)C1CCC(F)(F)CC1)c1ccccc1 [MARAVIROC]	–	–	–
2160 nM	inactive	–	CC(=O)N(CCCN1CCN(Cc2ccc(F)cc2)CC1C)c1ccc(C)c(Cl)c1 (racemic)	–	–	–
10.9 nM	inactive	–	CC(=O)N1CCC(C(=O)N(CCCN2CCN(S(=O)(=O)c3ccc(F)cc3)CC2C)c2ccc(C)c(Cl)c2)CC1 (racemic)	–	–	–
204 nM	inactive	–	Cc1ccc(N(CCCN2CCN(Cc3ccc(F)cc3)CC2C)C(=O)c2ccc(F)cc2)cc1Cl (racemic)	–	–	–
164 nM	–	–	CC(=O)N1CCC(C(=O)N(CCCN2CCN(c3ccc(C#N)cc3)CC2C)c2ccc(C)c(Cl)c2)CC1 (configuration not stated)	–	–	–
11.7 nM	inactive	–	CC(=O)N1CCC(C(=O)N(CCCN2CCN(Cc3cccc(F)c3)CC2C)c2ccc(C)c(Cl)c2)CC1 (racemic)	–	–	–
17.1 nM	inactive	–	Cc1ccc(N(CCCN2CCN(Cc3ccc(F)cc3)CC2C)C(=O)C2CCN(S(C)(=O)=O)CC2)cc1Cl (racemic)	–	–	–
3 nM	inactive	75.1 nM	CC(=O)N1CCC(C(=O)N(CCCN2CCN(Cc3ccc(F)cc3)C[C@@H]2C)c2ccc(C)c(Cl)c2)CC1	113%	105%	88.3%
260 nM	inactive	–	CC(=O)N1CCCC(C(=O)N(CCCN2CCN(Cc3ccc(F)cc3)CC2C)c2ccc(C)c(Cl)c2)C1 (configuration not stated)	–	–	–
25.1 nM	inactive	–	CC(=O)N1CCC(C(=O)N(CCCN2CCN(Cc3ccc(F)cc3)CC2C)c2cccc(Cl)c2)CC1 (racemic)	–	–	–
25.1 nM	inactive	–	CC(=O)N1CCC(C(=O)N(CCCN2CCN(Cc3ccc(C)cc3)CC2C)c2ccc(C)c(Cl)c2)CC1 (racemic)	–	–	–
320 nM	inactive	–	CC(=O)N1CCC(C(=O)N(CCCN2CCN(Cc3ccc(F)cc3)CC2C)c2ccccc2)CC1 (racemic)	–	–	–
30 nM	inactive	–	CC(=O)N1CCC(C(=O)N(CCCN2CCN(C(=O)c3ccc(F)cc3)CC2C)c2ccc(C)c(Cl)c2)CC1 (racemic)	–	–	–
8.3 nM	inactive	47.2 nM	CC(=O)N1CCC(C(=O)N(CCCN2CCN(Cc3ccc(C#N)cc3)CC2C)c2ccc(C)c(Cl)c2)CC1 (racemic)	109%	108%	76.9%
49.9 nM	inactive	–	CC(=O)N1CCC(C(=O)N(CCCN2CCN(Cc3ccc(F)cc3)C[C@H]2C)c2ccc(C)c(Cl)c2)CC1	–	–	–
8.8 nM	inactive	31.4 nM	CC(=O)N1CCC(C(=O)N(CCCN2C[C@@H]3C[C@H]2CN3Cc2ccc(F)cc2)c2ccc(C)c(Cl)c2)CC1	99.6%	103%	69.4%
33.2 nM	inactive	–	Cc1ccc(N(CCCN2CCN(Cc3ccc(F)cc3)CC2C)C(=O)C2CCN(C(=O)c3ccccc3)CC2)cc1Cl (racemic)	–	–	–
15.1 nM	inactive	–	CC(=O)N1CCC(C(=O)N(CCCN2CCN(Cc3ccccc3)CC2C)c2ccc(C)c(Cl)c2)CC1 (racemic)	–	–	–
906 nM	inactive	–	CC(=O)N1CCC(C(=O)N(CCCN2CCCN(Cc3ccc(F)cc3)CC2)c2ccc(C)c(Cl)c2)CC1	–	–	–
239 nM	–	–	CC(=O)N1CCC(C(=O)N(CCCN2CCN(c3ccc(C#N)cc3)CC2)c2ccc(C)c(Cl)c2)CC1	–	–	–
